Test results published in ChEMBL document CHEMBL3860038, “Discovery of (R,E)-N-(7-Chloro-1-(1-[4-(dimethylamino)but-2-enoyl]azepan-3-yl)-1H-benzo[d]imidazol-2-yl)-2-methylisonicotinamide (EGF816), a Novel, Potent, and WT Sparing Covalent Inhibitor of Oncogenic (L858R, ex19del) and Resistant (T790M) EGFR Mutants for the Treatment of EGFR Mutant …” (J Med Chem, 2016).
Values belong to the compound of their own block, whether it stands above or below them.

Assays:
[1] = Aqueous solubility of the compound at pH 6.8; type: physicochemical
[2] = Intrinsic clearance in mouse liver microsomes; type: ADME; details: read-out: CLH
[3] = biological target: T1, Epidermal growth factor receptor (Homo sapiens, UniProt P00533); assay: Inhibition of wild type EGFR phosphorylation in human HaCaT cells incubated for 3 hrs by ELISA method; type: cell-based
T1 sequence (P00533 whole entry): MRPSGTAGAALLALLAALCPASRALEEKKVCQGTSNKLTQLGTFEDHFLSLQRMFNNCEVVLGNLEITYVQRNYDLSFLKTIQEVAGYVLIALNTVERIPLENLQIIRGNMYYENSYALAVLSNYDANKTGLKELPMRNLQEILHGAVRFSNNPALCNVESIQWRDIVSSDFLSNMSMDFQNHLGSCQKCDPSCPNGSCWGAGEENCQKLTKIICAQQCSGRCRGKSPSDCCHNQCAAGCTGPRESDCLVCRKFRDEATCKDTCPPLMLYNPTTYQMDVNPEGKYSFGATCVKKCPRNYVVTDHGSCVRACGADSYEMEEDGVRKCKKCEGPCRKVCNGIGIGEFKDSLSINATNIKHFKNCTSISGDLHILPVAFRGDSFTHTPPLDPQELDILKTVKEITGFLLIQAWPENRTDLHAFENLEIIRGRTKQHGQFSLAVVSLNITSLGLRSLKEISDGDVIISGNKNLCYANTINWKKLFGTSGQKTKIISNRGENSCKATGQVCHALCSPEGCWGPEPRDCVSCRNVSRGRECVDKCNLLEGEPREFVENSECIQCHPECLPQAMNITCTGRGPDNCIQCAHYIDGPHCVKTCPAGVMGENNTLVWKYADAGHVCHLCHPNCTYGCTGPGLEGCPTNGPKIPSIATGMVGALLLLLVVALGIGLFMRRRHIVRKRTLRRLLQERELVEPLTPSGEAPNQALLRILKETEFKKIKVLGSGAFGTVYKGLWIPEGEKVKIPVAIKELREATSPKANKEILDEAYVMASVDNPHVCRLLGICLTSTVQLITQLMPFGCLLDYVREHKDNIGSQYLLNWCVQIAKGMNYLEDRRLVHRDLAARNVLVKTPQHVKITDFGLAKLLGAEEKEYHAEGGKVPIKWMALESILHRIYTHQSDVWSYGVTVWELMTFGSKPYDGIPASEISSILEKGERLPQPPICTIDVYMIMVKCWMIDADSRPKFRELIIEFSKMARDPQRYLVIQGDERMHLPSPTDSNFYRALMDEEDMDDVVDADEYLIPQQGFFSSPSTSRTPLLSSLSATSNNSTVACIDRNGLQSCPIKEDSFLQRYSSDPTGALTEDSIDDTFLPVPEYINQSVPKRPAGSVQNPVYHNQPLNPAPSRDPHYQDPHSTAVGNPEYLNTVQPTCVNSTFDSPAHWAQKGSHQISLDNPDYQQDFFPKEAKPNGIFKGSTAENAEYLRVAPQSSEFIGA

[4] = biological target: Cytochrome P450 2C9 (Homo sapiens, UniProt P11712); assay: Inhibition of CYP2C9 (unknown origin); type: ADME
Sequence of Cytochrome P450 2C9 (P11712 whole entry): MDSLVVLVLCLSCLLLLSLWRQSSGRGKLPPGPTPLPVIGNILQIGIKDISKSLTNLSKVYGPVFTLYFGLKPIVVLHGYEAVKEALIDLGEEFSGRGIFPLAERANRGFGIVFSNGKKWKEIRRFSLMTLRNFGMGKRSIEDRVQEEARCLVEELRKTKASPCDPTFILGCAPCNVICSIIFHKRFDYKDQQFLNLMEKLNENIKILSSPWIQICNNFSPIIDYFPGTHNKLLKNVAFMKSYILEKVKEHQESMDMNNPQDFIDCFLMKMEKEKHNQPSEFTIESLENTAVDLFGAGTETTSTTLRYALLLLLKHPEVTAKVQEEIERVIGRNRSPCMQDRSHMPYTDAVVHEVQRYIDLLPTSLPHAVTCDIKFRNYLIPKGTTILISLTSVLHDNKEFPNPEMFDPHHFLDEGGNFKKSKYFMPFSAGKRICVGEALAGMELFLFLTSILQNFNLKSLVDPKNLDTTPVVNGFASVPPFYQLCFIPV

[5] = biological target: Cytochrome P450 2D6 (Homo sapiens, UniProt P10635); assay: Inhibition of CYP2D6 (unknown origin); type: ADME
Sequence of Cytochrome P450 2D6 (P10635 whole entry): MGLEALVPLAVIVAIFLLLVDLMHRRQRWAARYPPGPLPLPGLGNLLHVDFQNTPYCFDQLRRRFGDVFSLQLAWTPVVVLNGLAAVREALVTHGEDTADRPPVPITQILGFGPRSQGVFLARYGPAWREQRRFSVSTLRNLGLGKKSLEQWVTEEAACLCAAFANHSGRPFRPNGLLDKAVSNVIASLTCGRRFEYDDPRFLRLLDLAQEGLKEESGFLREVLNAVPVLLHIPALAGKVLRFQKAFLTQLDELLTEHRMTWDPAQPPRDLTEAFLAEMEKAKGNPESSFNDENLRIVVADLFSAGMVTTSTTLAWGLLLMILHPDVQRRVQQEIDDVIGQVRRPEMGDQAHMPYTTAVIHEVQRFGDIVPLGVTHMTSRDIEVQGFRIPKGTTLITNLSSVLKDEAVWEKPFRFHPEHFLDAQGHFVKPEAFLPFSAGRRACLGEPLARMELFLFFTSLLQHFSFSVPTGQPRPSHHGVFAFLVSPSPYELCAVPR

[6] = biological target: Cytochrome P450 3A4 (Homo sapiens, UniProt P08684); assay: Inhibition of CYP3A4 (unknown origin); type: ADME
Sequence of Cytochrome P450 3A4 (P08684 whole entry): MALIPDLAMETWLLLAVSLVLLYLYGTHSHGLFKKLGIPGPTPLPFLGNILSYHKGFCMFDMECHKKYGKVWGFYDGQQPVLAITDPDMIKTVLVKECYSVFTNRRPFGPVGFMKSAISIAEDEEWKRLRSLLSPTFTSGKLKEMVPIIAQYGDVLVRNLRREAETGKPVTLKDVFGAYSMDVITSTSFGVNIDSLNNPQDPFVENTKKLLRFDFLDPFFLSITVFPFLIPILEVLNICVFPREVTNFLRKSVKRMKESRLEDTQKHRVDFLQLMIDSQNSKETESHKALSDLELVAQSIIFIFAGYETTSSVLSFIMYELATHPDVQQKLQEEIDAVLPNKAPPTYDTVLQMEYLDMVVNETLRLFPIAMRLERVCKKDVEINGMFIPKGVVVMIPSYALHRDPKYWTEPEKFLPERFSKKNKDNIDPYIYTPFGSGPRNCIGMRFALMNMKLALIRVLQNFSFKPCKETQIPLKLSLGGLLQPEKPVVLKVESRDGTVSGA

[7] = Time duration during which free plasma concentration stays above in-vitro IC50 level in human NCI-H1975 cells xenografted Foxn1 nude mouse at 20 mg/kg, po qd for 5 days; type: ADME, organism-based; details: in vivo, 120 h
Outline: (§1)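 H1975 xenografts in Foxn1 nude mice, oral dosing once daily for 5 days. Plasma sampled after the last dose on day 5, at 30 min, 3 h, 7 h and 24 h. Free drug exposure was compared with in vitro cellular IC50 across the dosing interval.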

[8] = Inhibition of EGFR E746 to A750 deletion mutant phosphorylation in human patient derived HCC827 cells incubated for 3 hrs by ELISA method; type: cell-based; details: HCC827, 3 h
Outline: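 HCC827 cells plated at 7500/well in 5% FBS/RPMI and left overnight at 37 °C. Then 3 h with a 12-point compound dilution series, no EGF stimulation. Lysed in Triton/protease/phosphatase-inhibitor buffer. Phospho-EGFR (Y1173) read by sandwich ELISA: anti-EGFR capture, anti-phospho-EGFR, anti-rabbit-HRP, chemiluminescence. IC50 from at least duplicates.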

[9] = Oral bioavailability in balb/c mouse at 20 mg/kg by liquid chromatography-tandem mass spectrometry; type: ADME, organism-based; details: in vivo
Outline: (§2)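 Rodent PK in male balb/c mice and male Wistar rats; plasma drug levels by LC-MS/MS. Mouse oral dosing at 20 mg/kg, with compounds given as a 0.5% methylcellulose/0.5% Tween 80 suspension or as solutions (PEG300/D5W, or ethanol/PEG300 with Solutol or D5W), depending on compound.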

[10] = tested on: Mus musculus; assay: Toxicity in human NCI-H1975 cells xenografted Foxn1 nude mouse assessed as change in body weight at 20 mg/kg, po qd for 5 days (reference value: […]); type: organism-based; details: in vivo, 120 h
[11] = Antitumor activity against human NCI-H1975 cells xenografted in Foxn1 nude mouse assessed as reduction in tumor volume at 50 mg/kg, po qd for 5 days relative to untreated control; type: functional
Outline: (§3)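 Female Foxn1 nude mice, H1975 cells inoculated subcutaneously. Randomized into groups once tumors reached 150−200 mm³, then dosed by oral gavage once daily for 5 days in 0.5% MC/0.5% Tween80 suspension (10 μL/g). Tumor volumes by caliper, (length × width × width)/2. %T/C = 100 × ΔT/ΔC, or % regression = 100 × ΔT/T_initial when ΔT < 0. Body weight recorded daily.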

[12] = Antitumor activity against human NCI-H1975 cells xenografted in Foxn1 nude mouse assessed as reduction in tumor volume at 20 mg/kg, po qd for 5 days relative to untreated control; type: functional; outline: as §3
[13] = AUC in balb/c mouse at 20 mg/kg, po by liquid chromatography-tandem mass spectrometry; type: ADME, organism-based; details: in vivo; outline: as §2
[14] = Clearance in balb/c mouse at 5 mg/kg, iv by liquid chromatography-tandem mass spectrometry; type: ADME, organism-based; details: in vivo; outline: as §2
[15] = Intrinsic clearance in human liver microsomes; type: ADME; details: read-out: CLH
[16] = biological target: T2, Epidermal growth factor receptor (Homo sapiens, UniProt P00533, L858R/T790M); assay: Inhibition of EGFR L858R/T790M mutant phosphorylation in human patient derived H1975 cells incubated for 3 hrs by ELISA method; type: cell-based
T2 sequence (P00533 25-1210 T790M/L858R limits assumed): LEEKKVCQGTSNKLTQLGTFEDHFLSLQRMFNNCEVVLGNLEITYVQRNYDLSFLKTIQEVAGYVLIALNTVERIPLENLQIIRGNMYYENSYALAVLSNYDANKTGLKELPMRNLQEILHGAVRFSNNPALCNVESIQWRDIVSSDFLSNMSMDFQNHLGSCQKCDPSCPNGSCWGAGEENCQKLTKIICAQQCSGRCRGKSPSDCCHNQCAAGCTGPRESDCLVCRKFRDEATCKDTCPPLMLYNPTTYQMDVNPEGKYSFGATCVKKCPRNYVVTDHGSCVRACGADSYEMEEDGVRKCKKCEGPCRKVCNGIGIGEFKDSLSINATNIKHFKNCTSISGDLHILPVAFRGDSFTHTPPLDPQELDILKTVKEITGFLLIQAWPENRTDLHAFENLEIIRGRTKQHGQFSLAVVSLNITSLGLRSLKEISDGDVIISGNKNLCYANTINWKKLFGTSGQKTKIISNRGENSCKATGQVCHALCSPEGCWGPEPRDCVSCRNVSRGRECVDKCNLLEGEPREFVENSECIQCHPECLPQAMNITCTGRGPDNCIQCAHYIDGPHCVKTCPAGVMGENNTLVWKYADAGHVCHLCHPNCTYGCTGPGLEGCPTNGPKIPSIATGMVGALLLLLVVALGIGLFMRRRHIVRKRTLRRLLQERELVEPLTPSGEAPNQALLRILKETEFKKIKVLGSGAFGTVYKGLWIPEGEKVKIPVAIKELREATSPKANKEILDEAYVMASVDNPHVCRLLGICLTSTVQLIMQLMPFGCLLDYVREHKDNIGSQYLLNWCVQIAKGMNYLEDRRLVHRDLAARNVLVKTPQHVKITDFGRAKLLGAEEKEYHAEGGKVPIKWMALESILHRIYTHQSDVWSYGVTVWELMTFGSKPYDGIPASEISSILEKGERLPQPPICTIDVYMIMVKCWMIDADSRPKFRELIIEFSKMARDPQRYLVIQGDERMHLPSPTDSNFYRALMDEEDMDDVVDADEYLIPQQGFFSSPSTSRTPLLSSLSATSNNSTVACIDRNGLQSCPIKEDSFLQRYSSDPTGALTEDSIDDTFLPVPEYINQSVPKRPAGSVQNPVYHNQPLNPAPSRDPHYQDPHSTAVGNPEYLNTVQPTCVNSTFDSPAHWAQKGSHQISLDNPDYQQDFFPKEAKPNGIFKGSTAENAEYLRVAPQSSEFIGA

[17] = biological target: T3, Epidermal growth factor receptor (Homo sapiens, UniProt P00533, L858R); assay: Inhibition of EGFR L858R mutant phosphorylation in human patient derived H3255 cells incubated for 3 hrs by ELISA method; type: cell-based
T3 sequence (P00533 25-1210 L858R limits assumed): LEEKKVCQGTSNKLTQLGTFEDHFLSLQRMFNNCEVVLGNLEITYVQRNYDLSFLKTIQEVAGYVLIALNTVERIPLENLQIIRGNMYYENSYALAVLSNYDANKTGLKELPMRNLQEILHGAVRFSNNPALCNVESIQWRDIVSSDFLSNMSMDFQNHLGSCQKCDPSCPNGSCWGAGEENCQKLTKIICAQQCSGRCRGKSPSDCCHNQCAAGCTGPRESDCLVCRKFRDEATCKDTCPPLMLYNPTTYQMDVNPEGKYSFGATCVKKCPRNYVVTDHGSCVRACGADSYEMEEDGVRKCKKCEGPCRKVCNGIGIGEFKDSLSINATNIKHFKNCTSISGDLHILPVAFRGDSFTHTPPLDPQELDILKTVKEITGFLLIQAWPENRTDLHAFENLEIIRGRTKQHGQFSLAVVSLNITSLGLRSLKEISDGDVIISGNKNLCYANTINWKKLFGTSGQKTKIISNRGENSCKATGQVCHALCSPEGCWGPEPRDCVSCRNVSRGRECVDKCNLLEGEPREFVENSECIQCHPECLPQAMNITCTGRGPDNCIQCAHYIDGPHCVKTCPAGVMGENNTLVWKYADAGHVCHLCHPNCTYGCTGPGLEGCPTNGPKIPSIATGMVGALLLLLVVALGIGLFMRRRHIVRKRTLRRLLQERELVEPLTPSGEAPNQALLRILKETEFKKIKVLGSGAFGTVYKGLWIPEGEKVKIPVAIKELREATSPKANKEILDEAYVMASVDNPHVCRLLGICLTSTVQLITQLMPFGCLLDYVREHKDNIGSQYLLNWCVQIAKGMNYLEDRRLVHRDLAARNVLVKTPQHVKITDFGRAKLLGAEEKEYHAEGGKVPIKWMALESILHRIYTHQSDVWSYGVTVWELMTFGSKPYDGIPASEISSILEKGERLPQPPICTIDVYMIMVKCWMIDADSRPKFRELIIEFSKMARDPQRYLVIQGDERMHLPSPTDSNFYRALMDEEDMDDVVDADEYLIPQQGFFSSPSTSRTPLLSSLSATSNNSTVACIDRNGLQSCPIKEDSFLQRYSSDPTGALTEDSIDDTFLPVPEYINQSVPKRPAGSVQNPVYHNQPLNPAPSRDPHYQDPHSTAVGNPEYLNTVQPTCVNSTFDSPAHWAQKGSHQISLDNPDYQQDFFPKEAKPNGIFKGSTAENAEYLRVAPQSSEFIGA

[18] = Glutathione reactivity assessed as GSH adduct formation incubated for 1 hr using 10 mM glutathione
Outline: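 Compound incubated 1 h with 10 mM glutathione; GSH adduct formation measured.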

[19] = tested on: Mus musculus; assay: Toxicity in human NCI-H1975 cells xenografted Foxn1 nude mouse assessed as change in body weight at 50 mg/kg, po qd for 5 days (reference value: […]); type: organism-based; details: in vivo, 120 h
[20] = biological target: T2, Epidermal growth factor receptor; assay: Inhibition of N-terminal 6x-HIS-tagged human recombinant EGFR (696 to 1022 residues) L858R/T790M mutant expressed in Sf9 cells pre-incubated for 0 mins followed by 1 mM ATP addition by HTRF assay
Outline: (§4)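 HTRF kinase assay on the EGFR L858R-T790M kinase domain at 1 mM ATP. Compound with either no preincubation or a 90 min enzyme/compound preincubation.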

[21] = biological target: T2, Epidermal growth factor receptor; assay: Inhibition of N-terminal 6x-HIS-tagged human recombinant EGFR (696 to 1022 residues) L858R/T790M mutant expressed in Sf9 cells pre-incubated for 90 mins followed by 1 mM ATP addition by HTRF assay; outline: as §4
[22] = biological target: T1, Epidermal growth factor receptor; assay: Inhibition of N-terminal 6x-HIS-tagged wild type human recombinant EGFR (696 to 1022 residues) expressed in Sf9 cells pre-incubated for 90 mins followed by 10 uM ATP addition by HTRF assay
[23] = biological target: T3, Epidermal growth factor receptor; assay: Inhibition of N-terminal 6x-HIS-tagged human recombinant EGFR (696 to 1022 residues) L858R mutant expressed in Sf9 cells pre-incubated for 90 mins followed by 10 uM ATP addition by HTRF assay
[24] = biological target: T2, Epidermal growth factor receptor; assay: Inhibition of N-terminal 6x-HIS-tagged human recombinant EGFR (696 to 1022 residues) L858R/T790M mutant expressed in Sf9 cells pre-incubated for 90 mins followed by 10 uM ATP addition by HTRF assay
[25] = tested on: Mus musculus; assay: Toxicity in human NCI-H1975 cells xenografted Foxn1 nude mouse assessed as change in body weight at 25 mg/kg, po qd for 5 days (reference value: […]); type: organism-based; details: in vivo, 120 h
[26] = Time duration during which free plasma concentration stays above in-vitro IC50 level in human NCI-H1975 cells xenografted Foxn1 nude mouse at 25 mg/kg, po qd for 5 days; type: ADME, organism-based; details: in vivo, 120 h; outline: as §1
[27] = Antitumor activity against human NCI-H1975 cells xenografted in Foxn1 nude mouse assessed as reduction in tumor volume at 25 mg/kg, po qd for 5 days relative to untreated control; type: functional; outline: as §3

SMILES: Cc1cc(C(=O)Nc2nc3cccc(C)c3n2[C@@H]2CCCCN(C(=O)/C=C/CN(C)C)C2)ccn1
solubility [1]: > 175 µM
microsomal CLint [2]: 62 µL/min/mg
IC50 [3]: 68 nM
IC50 [4]: > 25000 nM
IC50 [5]: > 25000 nM
IC50 [6]: > 25000 nM
Time [7]: <= 14 hr
IC50 [8]: 1.01 nM
bioavailability [9]: 34%
Activity [10]: -1.1%
T/C [11]: -65%
T/C [12]: -6%
AUC [13]: 3.53 µM·h
clearance [14]: 68.5 mL/min/kg
microsomal CLint [15]: 26 µL/min/mg
IC50 [16]: 2.11 nM
IC50 [17]: 3.05 nM
Drug metabolism [18]: < 5%
Activity [19]: -5%

SMILES: C=CC(=O)Nc1ccc(-n2c(NC(=O)c3cccc(C(F)(F)F)c3)nc3cc(C)ccc32)cc1
IC50 [20]: > 50000 nM
IC50 [21]: > 50000 nM

SMILES: C=CC(=O)N1CC(n2c(NC(=O)c3cccc(C(F)(F)F)c3)nc3cc(C)ccc32)C1
IC50 [20]: > 50000 nM
IC50 [21]: > 50000 nM

SMILES: O=C(Nc1nc2ccccc2n1[C@H]1CC[C@H](O)CC1)c1cccc(C(F)(F)F)c1
IC50 [22]: > 50000 nM
IC50 [23]: 2000 nM
IC50 [24]: 260 nM

SMILES: Cc1ccc2c(c1)nc(NC(=O)c1cccc(C(F)(F)F)c1)n2[C@H]1CC[C@H](O)CC1
IC50 [22]: > 11800 nM
IC50 [23]: > 8480 nM
IC50 [24]: 140 nM

SMILES: CCOCc1ccc2c(c1)nc(NC(=O)c1cccc(C(F)(F)F)c1)n2[C@H]1CC[C@H](O)CC1
IC50 [22]: > 42000 nM
IC50 [23]: 2080 nM
IC50 [24]: 470 nM

SMILES: C=CC(=O)NCCn1c(NC(=O)c2cccc(C(F)(F)F)c2)nc2cc(C)ccc21
IC50 [20]: > 50000 nM
IC50 [21]: > 50000 nM

SMILES: Cc1cccc2nc(NC(=O)c3cccc(C(F)(F)F)c3)n([C@H]3CC[C@H](O)CC3)c12
IC50 [22]: 5270 nM
IC50 [23]: 680 nM
IC50 [24]: 90 nM

SMILES: C=CC(=O)Nc1cccc(-n2c(NC(=O)c3cccc(C(F)(F)F)c3)nc3cc(C)ccc32)c1
IC50 [20]: > 50000 nM
IC50 [8]: 272 nM
IC50 [21]: 4 nM
IC50 [16]: 135 nM
IC50 [17]: 1040 nM

SMILES: CN(C)C/C=C/C(=O)Nc1cc2c(Nc3ccc(F)c(Cl)c3)ncnc2cc1O[C@H]1CCOC1 [AFATINIB]
Activity [25]: -2.4%
Drug metabolism [18]: 60%
Time [26]: <= 14 hr
T/C [27]: 38%

The remaining lines, values ahead:

IC50 [20]: > 50000 nM
IC50 [21]: > 50000 nM
SMILES: C=CC(=O)N[C@H]1CC[C@@H](n2c(NC(=O)c3cccc(C(F)(F)F)c3)nc3cc(C)ccc32)CC1

IC50 [20]: > 50000 nM
IC50 [3]: > 10000 nM
IC50 [8]: 153 nM
IC50 [21]: 20 nM
IC50 [16]: 24.7 nM
IC50 [17]: 421 nM
SMILES: C=CC(=O)N1CCCC(n2c(NC(=O)c3cccc(C(F)(F)F)c3)nc3cc(C)ccc32)C1 (stereo not given)

IC50 [20]: > 50000 nM
IC50 [21]: > 50000 nM
SMILES: C=CC(=O)N[C@H]1CCCC[C@H]1n1c(NC(=O)c2cccc(C(F)(F)F)c2)nc2cc(C)ccc21 (racemic)

IC50 [20]: > 50000 nM
IC50 [21]: > 50000 nM
SMILES: C=CC(=O)N1CCCC(n2c(NC(=O)c3cccc(C(F)(F)F)c3)nc3cc(C)ccc32)CC1 (stereo not given)

IC50 [20]: > 50000 nM
IC50 [21]: > 50000 nM
SMILES: C=CC(=O)N[C@@H]1CCCC[C@H]1n1c(NC(=O)c2cccc(C(F)(F)F)c2)nc2cc(C)ccc21 (racemic)
